Experimental data published in ChEMBL document CHEMBL5252523, “Searching for New Leads for Tuberculosis: Design, Synthesis, and Biological Evaluation of Novel 2-Quinolin-4-yloxyacetamides” (J Med Chem, 2016).
Converted amounts (≈) assume the structure as drawn.

test system: not listed separately; test: Chromatographic hydrophobicity index, log D of the compound in phosphate buffer at pH 7.4 by UV-HPLC analysis; type: physicochemical; settings: not given

Row | SMILES | chromatographic logD
1 | COc1cccc(NC(=O)COc2cc(C)nc3ccc(OC)cc23)c1 | 4.49
2 | COc1ccc2nc(C)cc(NCC(=O)Nc3cc(C)cc(C)c3)c2c1 | 3.59
3 | COc1ccc2nc(C)cc(OCC(=O)Nc3ccc(S(=O)(=O)Nc4cc(C)on4)cc3)c2c1 | 2.2
4 | COc1ccc2nc(C)cc(OCC(=O)Nc3c(C)cccc3C)c2c1 | 4.55
5 | COc1ccc2nc(C)cc(NC(=O)C(=O)Nc3cc(C)cc(C)c3)c2c1 | 6.47
6 | COc1ccc2nc(C)cc(OCC(=O)Nc3nc(C)c(C)s3)c2c1 | 4.24
7 | COc1ccc2nc(C(F)(F)F)cc(OCC(=O)Nc3cc(C)cc(C)c3)c2c1 | 7.02
8 | CSc1ccc2nc(C)cc(OCC(=O)Nc3cc(C)cc(C)c3)c2c1 | 6.42
9 | COc1ccc2nc(C)cc(OCC(=O)Nc3ccncn3)c2c1 | 2.53
10 | Cc1cc(C)cc(NC(=O)COc2cc(C)nc3ccccc23)c1 | 5.39
11 | CCCc1cc(OCC(=O)Nc2cc(C)cc(C)c2)c2cc(OC)ccc2n1 | 6.44
12 | COc1ccc2nc(C)cc(OC(C(=O)Nc3cc(C)cc(C)c3)c3ccccc3)c2c1 (stereo not given) | 7.13
13 | COc1ccc2nc(C)cc(OC3CCN(c4ccccc4)C3=O)c2c1 (stereo not given) | 4.99
14 | COc1ccc2nc(C)cc(OC(C)C(=O)Nc3cc(C)cc(C)c3)c2c1 (stereo not given) | 5.76
15 | COc1ccc2nc(C)cc(OCC(=O)Nc3cc(C)c(OC)c(C)c3)c2c1 | 4.99
16 | Cc1cc(C)cc(NC(=O)COc2cc(C)nc3ccc(OCc4ccccc4)cc23)c1 | 7.03
17 | COc1ccc2nc(C)cc(OCC(=O)Nc3ccc(Cl)c(OC)c3)c2c1 | 5.09
18 | COc1cc2nc(C)cc(OCC(=O)Nc3cc(C)cc(C)c3)c2cc1OC | 4.84

test system: not listed separately; test: Cytotoxicity against human HepG2 cells assessed as cell growth inhibition incubated for 48 hrs by CellTiter-Glo reagent based analysis; type: toxicity; settings: not given
Outline: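 HepG2 cells kept in Eagle's MEM with 10% heat-inactivated FBS, 1% NEAA and penicillin/streptomycin, seeded at ~3000 cells/well onto pre-dispensed compound. Incubation was 48 h at 37 °C, 5% CO2. Plates were equilibrated to room temperature, CellTiter-Glo was added, and ATP luminescence was read after 10 min as the viability read-out.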

Row | SMILES | IC50 at 48 h [µM]
19 | COc1cccc(NC(=O)COc2cc(C)nc3ccc(OC)cc23)c1 | > 100
20 | COc1ccc2nc(C)cc(NCC(=O)Nc3cc(C)cc(C)c3)c2c1 | 6.31
21 | COc1ccc2nc(C)cc(OCC(=O)Nc3ccc(S(=O)(=O)Nc4cc(C)on4)cc3)c2c1 | > 100
22 | COc1ccc2nc(C)cc(OCC(=O)Nc3c(C)cccc3C)c2c1 | > 100
23 | COc1ccc2nc(C)cc(NC(=O)C(=O)Nc3cc(C)cc(C)c3)c2c1 | > 100
24 | COc1ccc2nc(C)cc(OCC(=O)Nc3nc(C)c(C)s3)c2c1 | > 100
25 | COc1ccc2nc(C(F)(F)F)cc(OCC(=O)Nc3cc(C)cc(C)c3)c2c1 | > 100
26 | CSc1ccc2nc(C)cc(OCC(=O)Nc3cc(C)cc(C)c3)c2c1 | > 100
27 | COc1ccc2nc(C)cc(OCC(=O)Nc3ccncn3)c2c1 | > 100
28 | Cc1cc(C)cc(NC(=O)COc2cc(C)nc3ccccc23)c1 | > 100
29 | CCCc1cc(OCC(=O)Nc2cc(C)cc(C)c2)c2cc(OC)ccc2n1 | 12.6
30 | COc1ccc2nc(C)cc(OC(C(=O)Nc3cc(C)cc(C)c3)c3ccccc3)c2c1 (stereo not given) | > 100
31 | COc1ccc2nc(C)cc(OC3CCN(c4ccccc4)C3=O)c2c1 (stereo not given) | 100
32 | COc1ccc2nc(C)cc(OC(C)C(=O)Nc3cc(C)cc(C)c3)c2c1 (stereo not given) | 39.8
33 | COc1ccc2nc(C)cc(OCC(=O)Nc3cc(C)c(OC)c(C)c3)c2c1 | 7.94
34 | Cc1cc(C)cc(NC(=O)COc2cc(C)nc3ccc(OCc4ccccc4)cc23)c1 | > 100
35 | COc1ccc2nc(C)cc(OCC(=O)Nc3ccc(Cl)c(OC)c3)c2c1 | > 100
36 | COc1ccc2nc(C)c3nc(C(=S)Nc4cc(C)cc(C)c4)sc3c2c1 | > 100
37 | COc1cc2nc(C)cc(OCC(=O)Nc3cc(C)cc(C)c3)c2cc1OC | 10

test system: not listed separately; test: Artificial membrane permeability of the compound incubated for 3 hrs by HPLC analysis; type: ADME; settings: PAMPA, read-out: permeability

Row | SMILES | Papp at 3 h [×10⁻⁶ cm/s]
38 | COc1cccc(NC(=O)COc2cc(C)nc3ccc(OC)cc23)c1 | 47
39 | COc1ccc2nc(C)cc(NCC(=O)Nc3cc(C)cc(C)c3)c2c1 | 31
40 | COc1ccc2nc(C)cc(OCC(=O)Nc3ccc(S(=O)(=O)Nc4cc(C)on4)cc3)c2c1 | 1.5
41 | COc1ccc2nc(C)cc(OCC(=O)Nc3c(C)cccc3C)c2c1 | 63
42 | COc1ccc2nc(C)cc(OCC(=O)Nc3nc(C)c(C)s3)c2c1 | 44
43 | COc1ccc2nc(C(F)(F)F)cc(OCC(=O)Nc3cc(C)cc(C)c3)c2c1 | < 1
44 | COc1ccc2nc(C)cc(OCC(=O)Nc3ccncn3)c2c1 | 52.5
45 | Cc1cc(C)cc(NC(=O)COc2cc(C)nc3ccccc23)c1 | 37
46 | COc1ccc2nc(C)cc(OC(C(=O)Nc3cc(C)cc(C)c3)c3ccccc3)c2c1 (stereo not given) | < 3
47 | COc1ccc2nc(C)cc(OC3CCN(c4ccccc4)C3=O)c2c1 (stereo not given) | 55
48 | COc1ccc2nc(C)cc(OC(C)C(=O)Nc3cc(C)cc(C)c3)c2c1 (stereo not given) | 32
49 | COc1ccc2nc(C)cc(OCC(=O)Nc3cc(C)c(OC)c(C)c3)c2c1 | 32
50 | Cc1cc(C)cc(NC(=O)COc2cc(C)nc3ccc(OCc4ccccc4)cc23)c1 | < 1
51 | COc1ccc2nc(C)cc(OCC(=O)Nc3ccc(Cl)c(OC)c3)c2c1 | 57
52 | COc1ccc2nc(C)c3nc(C(=S)Nc4cc(C)cc(C)c4)sc3c2c1 | < 3
53 | COc1cc2nc(C)cc(OCC(=O)Nc3cc(C)cc(C)c3)c2cc1OC | 60.5

test system: not listed separately; test: Kinetic aqueous solubility of compound in phosphate buffer at pH 7.4 incubated for 1 hrs by CLND assay; type: physicochemical; settings: read-out: Kinetic_solubility

Row | SMILES | solubility kinetic at 1 h [µM]
54 | COc1cccc(NC(=O)COc2cc(C)nc3ccc(OC)cc23)c1 | 35 (≈ 12.3 µg/mL)
55 | COc1ccc2nc(C)cc(NCC(=O)Nc3cc(C)cc(C)c3)c2c1 | 204 (≈ 71.3 µg/mL)
56 | COc1ccc2nc(C)cc(OCC(=O)Nc3ccc(S(=O)(=O)Nc4cc(C)on4)cc3)c2c1 | ≥ 381
57 | COc1ccc2nc(C)cc(OCC(=O)Nc3c(C)cccc3C)c2c1 | 112 (≈ 39.2 µg/mL)
58 | COc1ccc2nc(C)cc(NC(=O)C(=O)Nc3cc(C)cc(C)c3)c2c1 | 10 (≈ 3.63 µg/mL)
59 | COc1ccc2nc(C)cc(OCC(=O)Nc3nc(C)c(C)s3)c2c1 | 31.5 (≈ 11.3 µg/mL)
60 | COc1ccc2nc(C(F)(F)F)cc(OCC(=O)Nc3cc(C)cc(C)c3)c2c1 | 15 (≈ 6.07 µg/mL)
61 | CSc1ccc2nc(C)cc(OCC(=O)Nc3cc(C)cc(C)c3)c2c1 | 3 (≈ 1.1 µg/mL)
62 | COc1ccc2nc(C)cc(OCC(=O)Nc3ccncn3)c2c1 | 27.5 (≈ 8.92 µg/mL)
63 | Cc1cc(C)cc(NC(=O)COc2cc(C)nc3ccccc23)c1 | 55 (≈ 17.6 µg/mL)
64 | CCCc1cc(OCC(=O)Nc2cc(C)cc(C)c2)c2cc(OC)ccc2n1 | 12 (≈ 4.54 µg/mL)
65 | COc1ccc2nc(C)cc(OC(C(=O)Nc3cc(C)cc(C)c3)c3ccccc3)c2c1 (stereo not given) | 2 (≈ 0.853 µg/mL)
66 | COc1ccc2nc(C)cc(OC3CCN(c4ccccc4)C3=O)c2c1 (stereo not given) | 215 (≈ 74.9 µg/mL)
67 | COc1ccc2nc(C)cc(OC(C)C(=O)Nc3cc(C)cc(C)c3)c2c1 (stereo not given) | 61 (≈ 22.2 µg/mL)
68 | COc1ccc2nc(C)cc(OCC(=O)Nc3cc(C)c(OC)c(C)c3)c2c1 | 17 (≈ 6.47 µg/mL)
69 | Cc1cc(C)cc(NC(=O)COc2cc(C)nc3ccc(OCc4ccccc4)cc23)c1 | < 1
70 | COc1ccc2nc(C)cc(OCC(=O)Nc3ccc(Cl)c(OC)c3)c2c1 | 13 (≈ 5.03 µg/mL)
71 | COc1ccc2nc(C)c3nc(C(=S)Nc4cc(C)cc(C)c4)sc3c2c1 | 35 (≈ 13.8 µg/mL)

test system: Mycobacterium tuberculosis; test: Antimycobacterial activity against Mycobacterium tuberculosis H37Rv ATCC 25618 assessed as inhibition of microbial growth incubated for 6 days by resazurin based assay; type: functional; settings: H37Rv ATCC 25618, 144 h, time 6 day
Outline: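 Ten two-fold dilutions made in neat DMSO, tested in Middlebrook 7H9 with the H37Rv inoculum. Controls: isoniazid from 4 μg/ml as positive control; rifampicin 1 μM as no-growth control. Plates sat sealed at 37 °C without shaking for 6 days.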

Row | SMILES | MIC [µM]
72 | COc1cccc(NC(=O)COc2cc(C)nc3ccc(OC)cc23)c1 | 6.4
73 | COc1ccc2nc(C)cc(NCC(=O)Nc3cc(C)cc(C)c3)c2c1 | 47
74 | COc1ccc2nc(C)cc(OCC(=O)Nc3ccc(S(=O)(=O)Nc4cc(C)on4)cc3)c2c1 | 125
75 | COc1ccc2nc(C)cc(OCC(=O)Nc3c(C)cccc3C)c2c1 | 125
76 | COc1ccc2nc(C)cc(NC(=O)C(=O)Nc3cc(C)cc(C)c3)c2c1 | > 125
77 | COc1ccc2nc(C)cc(OCC(=O)Nc3nc(C)c(C)s3)c2c1 | 62
78 | COc1ccc2nc(C(F)(F)F)cc(OCC(=O)Nc3cc(C)cc(C)c3)c2c1 | > 250
79 | CSc1ccc2nc(C)cc(OCC(=O)Nc3cc(C)cc(C)c3)c2c1 | > 125
80 | COc1ccc2nc(C)cc(OCC(=O)Nc3ccncn3)c2c1 | > 250
81 | Cc1cc(C)cc(NC(=O)COc2cc(C)nc3ccccc23)c1 | 24
82 | CCCc1cc(OCC(=O)Nc2cc(C)cc(C)c2)c2cc(OC)ccc2n1 | > 250
83 | COc1ccc2nc(C)cc(OC(C(=O)Nc3cc(C)cc(C)c3)c3ccccc3)c2c1 (stereo not given) | > 125
84 | COc1ccc2nc(C)cc(OC3CCN(c4ccccc4)C3=O)c2c1 (stereo not given) | 125
85 | COc1ccc2nc(C)cc(OC(C)C(=O)Nc3cc(C)cc(C)c3)c2c1 (stereo not given) | 125
86 | COc1ccc2nc(C)cc(OCC(=O)Nc3cc(C)c(OC)c(C)c3)c2c1 | 1
87 | Cc1cc(C)cc(NC(=O)COc2cc(C)nc3ccc(OCc4ccccc4)cc23)c1 | > 250
88 | COc1ccc2nc(C)cc(OCC(=O)Nc3ccc(Cl)c(OC)c3)c2c1 | > 125
89 | COc1ccc2nc(C)c3nc(C(=S)Nc4cc(C)cc(C)c4)sc3c2c1 | > 125
90 | COc1cc2nc(C)cc(OCC(=O)Nc3cc(C)cc(C)c3)c2cc1OC | > 250
